Results taken from ChEMBL document CHEMBL1122345, “Antihypertensive agents: angiotensin converting enzyme inhibitors. 1-[3-(Acylthio)-3-aroylpropionyl]-L-prolines” (J Med Chem, 1983).

Columns and labels:
[1] = biological target: T1, Angiotensin-converting enzyme (Rattus norvegicus) (UniProt P47820); assay: (§1) Change in mean arterial blood pressure (MABP) after 20 mg/kg (po) dosage in Aorta-Coated renal hypertensive rat at 0.5 h; format: functional, organism-based; parameters: dose 20 mg/kg
T1 sequence (whole entry): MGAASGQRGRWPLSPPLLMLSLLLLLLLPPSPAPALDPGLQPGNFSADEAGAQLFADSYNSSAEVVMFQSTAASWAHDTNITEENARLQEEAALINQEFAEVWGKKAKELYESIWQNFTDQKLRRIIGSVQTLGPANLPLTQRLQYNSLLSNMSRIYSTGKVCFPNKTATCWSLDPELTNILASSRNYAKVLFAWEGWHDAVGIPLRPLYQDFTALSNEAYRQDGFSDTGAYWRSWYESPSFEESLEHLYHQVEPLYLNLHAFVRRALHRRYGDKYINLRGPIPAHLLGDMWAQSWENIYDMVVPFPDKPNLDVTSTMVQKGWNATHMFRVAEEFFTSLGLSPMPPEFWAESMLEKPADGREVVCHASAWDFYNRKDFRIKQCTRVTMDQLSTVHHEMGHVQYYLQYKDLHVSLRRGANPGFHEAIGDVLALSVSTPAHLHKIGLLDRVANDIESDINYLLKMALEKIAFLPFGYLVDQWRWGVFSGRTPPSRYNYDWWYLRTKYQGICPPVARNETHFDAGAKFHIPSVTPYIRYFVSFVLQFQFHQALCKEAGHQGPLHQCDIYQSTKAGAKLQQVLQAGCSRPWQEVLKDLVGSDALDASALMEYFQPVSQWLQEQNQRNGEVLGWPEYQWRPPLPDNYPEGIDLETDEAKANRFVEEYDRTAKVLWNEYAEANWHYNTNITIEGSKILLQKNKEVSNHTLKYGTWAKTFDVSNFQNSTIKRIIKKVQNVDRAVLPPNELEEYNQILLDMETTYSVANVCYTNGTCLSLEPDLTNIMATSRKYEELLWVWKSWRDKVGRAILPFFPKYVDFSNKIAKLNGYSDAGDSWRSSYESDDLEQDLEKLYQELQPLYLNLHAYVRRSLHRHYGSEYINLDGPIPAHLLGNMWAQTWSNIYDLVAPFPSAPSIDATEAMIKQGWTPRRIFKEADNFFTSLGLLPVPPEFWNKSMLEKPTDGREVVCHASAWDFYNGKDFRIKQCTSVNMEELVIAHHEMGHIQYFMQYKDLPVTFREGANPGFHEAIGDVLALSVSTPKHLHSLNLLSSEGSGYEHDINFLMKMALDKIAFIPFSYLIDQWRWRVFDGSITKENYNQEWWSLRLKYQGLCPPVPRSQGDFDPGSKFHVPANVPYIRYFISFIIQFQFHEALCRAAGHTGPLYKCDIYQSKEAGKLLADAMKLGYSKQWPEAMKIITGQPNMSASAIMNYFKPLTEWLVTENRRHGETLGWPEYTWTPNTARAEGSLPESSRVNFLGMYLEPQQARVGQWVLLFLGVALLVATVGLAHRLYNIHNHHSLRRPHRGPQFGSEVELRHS
In short: (§2)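 Oral gavage to conscious, unrestrained rats made hypertensive by complete aortic ligation between the renal artery origins; only rats with MABP ≥150 mmHg on days 4–6 after coarctation used. Vehicle: ethanol, polyethylene glycol, Tween-80, diluted with saline. Direct arterial pressure via indwelling carotid cannula implanted 24 h earlier; change vs vehicle controls, means ± standard error, unpaired Student's t test.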

[2] = biological target: T1, Angiotensin-converting enzyme (Rattus norvegicus); assay: Change in mean arterial blood pressure (MABP) after 20 mg/kg (po) dosage in Aorta-Coated renal hypertensive rat at 2.0 h; format: functional, organism-based; parameters: dose 20 mg/kg; in short: as §2
[3] = system: Rattus norvegicus; assay: as §1; format: functional; in short: as §2

Compound | Delta MABP [1] [mmHg] | Delta MABP [2] [mmHg] | Delta MABP [3] [mmHg]
CC(=O)SC(CC(=O)N1CCCC1C(=O)O)C(=O)c1cccc(C(F)(F)F)c1 (stereo not given) | -17.5 | -0.83 | –
CC(=O)SC(C(=O)c1ccc(Cl)cc1)C(C)C(=O)N1CCCC1C(=O)O (stereo not given) | -24 | -30.5 | –
C[C@H](CS)C(=O)N1CCC[C@H]1C(=O)O | -27.7 | -21.7 | –
CC(=O)SC(CC(=O)N1CCCC1C(=O)O)C(=O)c1ccc(C(C)(C)C)cc1 (stereo not given) | -30 | -19.2 | –
CC(=O)SC(CC(=O)N1CCCC1C(=O)O)C(=O)c1cccc(F)c1 (stereo not given) | -17 | -5.43 | –
O=C(SC(CC(=O)N1CCCC1C(=O)O)C(=O)c1ccc(F)cc1)c1ccccc1 (stereo not given) | -12 | -6.5 | –
CC(=O)SC(CC(=O)N1CCCC1C(=O)O)C(=O)c1ccccc1 (stereo not given) | – | -5.25 | -19.2
O=C(SC(CC(=O)N1CCCC1C(=O)O)C(=O)c1cccc(F)c1)c1ccccc1 (stereo not given) | -41 | 3.75 | –
CC(=O)S[C@@H](C(=O)c1ccc(Br)cc1)[C@@H](C)C(=O)N1CCC[C@H]1C(=O)O | -27.1 | -31.3 | –
CC(=O)SC(CC(=O)N1CCCC1C(=O)O)C(=O)c1ccc(Br)cc1 (stereo not given) | -18.3 | -10.4 | –
O=C(SC(CC(=O)N1CCCC1C(=O)O)C(=O)c1ccc(Br)cc1)c1ccccc1 (stereo not given) | -10 | -14.3 | –
CC(=O)S[C@H](C(=O)c1cccc(F)c1)[C@@H](C)C(=O)N1CCC[C@H]1C(=O)O | -24.8 | -28 | –
COc1ccc(C(=O)C(CC(=O)N2CCCC2C(=O)O)SC(C)=O)cc1F (stereo not given) | -12.7 | -11 | –
CC(=O)SC(CC(=O)N1CCCC1C(=O)O)C(=O)c1ccc2ccccc2c1 (stereo not given) | -17.3 | -6.67 | –
O=C(c1ccc(Br)cc1)C(S)CC(=O)N1CCCC1C(=O)O (stereo not given) | -8.8 | -12 | –
CC(=O)SC(CC(=O)N1CCCC1C(=O)O)C(=O)c1ccc(F)cc1 (stereo not given) | -15.8 | -14.7 | –
CC(=O)S[C@@H](C(=O)c1ccccc1)[C@@H](C)C(=O)N1CCC[C@H]1C(=O)O | -22.4 | -17.1 | –
CC(=O)SC(CC(=O)N1CCCC1C(=O)O)C(=O)c1ccc2c(c1)CCC2 (stereo not given) | -18.5 | -30 | –
CC(=O)SC(CC(=O)N1CCCC1C(=O)O)C(=O)c1ccc(Cl)cc1 (stereo not given) | – | -11.7 | -17.33
CC(=O)S[C@H](C(=O)c1ccc(Br)cc1)[C@@H](C)C(=O)N1CCC[C@H]1C(=O)O | -23.5 | -26.7 | –
O=C(SC(CC(=O)N1CCCC1C(=O)O)C(=O)c1ccccc1)c1ccccc1 (stereo not given) | -1 | -22.7 | –
CC(=O)S[C@@H](C(=O)c1cccc(F)c1)[C@@H](C)C(=O)N1CCC[C@H]1C(=O)O | -17.5 | – | –
CC(=O)S[C@H](C(=O)c1ccccc1)[C@@H](C)C(=O)N1CCC[C@H]1C(=O)O | -23 | -23.2 | –
